Tested on: sodium currents expressed in rat hippocampal neurons
Type: cell-based
Settings: cultured hippocampal neurons
In short: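 E18 rat hippocampal neurons were trypsin-dissociated and kept up to 4 weeks on poly-L-lysine over a glial monolayer in serum-free MEM with N2. Whole-cell clamp was done at 20–22 °C with a CsF pipette and a 30 mM NaCl bath containing Cd2+ and TEA, both pH 7.3. After 5 min at −90 mV, 25 ms steps to −10 mV were applied with P/4 leak subtraction. Test compound was superfused at 50 μM, then washed out.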

| Compound | Reversibility of Na current block on washout |
| --- | --- |
| CC(C)c1cc(CCCCC(O)(C(N)=O)C(F)(F)F)cc(C(C)C)c1O (centres unmarked) [Compound 4, 2-Hydroxy-6-(4-hydroxy-3,5-diisopropyl-phenyl)-2-trifluoromethyl-hexanoic acid amide] | fully reversible |
| CC(C)c1cc(CCCCCCC(O)(C(N)=O)C(F)(F)F)cc(C(C)C)c1O (centres unmarked) [Compound 5, 2-Hydroxy-8-(4-hydroxy-3,5-diisopropyl-phenyl)-2-trifluoromethyl-octanoic acid amide] | fully reversible |
